Sampled rows, rich in hits. Any-hit rate of the full collection: about 2%.
core dimer inh = inhibitors of HCV core protein dimerization, primary screen, biochemical, TR-FRET, high-throughput | 300,000 tested, 0.33% active | inhibition, % at 5 µM | TR-FRET GST/Flag-core106 dimerization, 1536-well;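 active means inhibition above the mean of all tested compounds plus 3 SD, set per screening campaign, cut at about 45% in these data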
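Assay system: Tagged HCV core106 pair (GST and Flag) | Buffer or medium: KF-containing HEPES buffer, pH 7.45, DTT, CHAPS, BSA | Also added: Eu donor and XL665 acceptor anti-tag antibodies | Dosing: One concentration, 5 µM, in 0.5% DMSO | Timing: 4 h at 22.5 °C | Technique: TR-FRET 671 and 617 nm emission | Repeats: Singlicate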
FID counter = compounds displacing fluorescent DNA intercalator, primary screen, artefact control for HCV NS3 helicase inhibitor project, biochemical, FID fluorescence; DNA fluorescent intercalator displacement; AID 1845, 2009; inhibition, % at 7.9 µM; 290,000 tested, 0.17% active; in the data active means inhibition above about 37%;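 further: higher means more ethidium bromide displaced from hairpin DNA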
NS3 helicase inh = inhibitors of HCV NS3 helicase, primary screen, biochemical, Cy5 molecular beacon fluorescence | NS3 helicase DNA unwinding | inhibition, % at 10.9 µM | 290,000 tested, 0.56% active;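 active means inhibition above the mean of all tested compounds plus 3 SD, set per campaign, cut at about 35% in these data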
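Measured by: Cy5 fluorescence, 0 and 60 min reads / Assay system: NS3 helicase fragment of HCV / Control set: low DMSO, high thioflavine S at 110 µM / Times: 1 h reaction at 25 °C, ATP-initiated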
MLLE-PAM2 inh = inhibitors of PABP1 MLLE–PAM2 peptide binding, primary screen, biochemical, fluorescence polarization, FITC-PAM2, GST-MLLE. AID 588489, 2011. 360,000 tested, 0.36% active. inhibition, % at 20 µM. Polyadenylate-binding protein 1 (Homo sapiens), P11940; in the data active means inhibition above about 35%, passing the limit was not always enough
Target sequence (P11940 whole entry, looked up): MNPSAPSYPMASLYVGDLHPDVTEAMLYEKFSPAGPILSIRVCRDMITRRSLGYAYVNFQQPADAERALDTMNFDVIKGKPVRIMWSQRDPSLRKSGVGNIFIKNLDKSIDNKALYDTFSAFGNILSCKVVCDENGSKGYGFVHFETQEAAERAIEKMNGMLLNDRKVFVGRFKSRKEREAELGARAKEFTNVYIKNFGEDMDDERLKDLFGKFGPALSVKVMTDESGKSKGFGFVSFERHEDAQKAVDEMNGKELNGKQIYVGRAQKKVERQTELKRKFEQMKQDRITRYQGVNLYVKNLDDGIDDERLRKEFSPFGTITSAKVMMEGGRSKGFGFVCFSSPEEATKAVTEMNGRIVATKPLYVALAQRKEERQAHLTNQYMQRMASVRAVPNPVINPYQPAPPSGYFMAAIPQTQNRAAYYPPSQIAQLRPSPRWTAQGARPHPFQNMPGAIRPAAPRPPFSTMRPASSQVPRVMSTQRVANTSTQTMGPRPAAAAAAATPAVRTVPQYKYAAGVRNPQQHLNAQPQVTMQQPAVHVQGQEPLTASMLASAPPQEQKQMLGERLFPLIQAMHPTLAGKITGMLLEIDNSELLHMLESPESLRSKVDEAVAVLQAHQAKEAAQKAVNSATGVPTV
PABP polyA inh = PABP poly(A) RNA binding inhibitors, primary screen, biochemical, fluorescence polarization, uHTS; inhibition, % at 35 µM; 290,000 tested, 1% active;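 further: calls also rest on retests at 20 µM and on dose response follow-up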
eIF4H FP inh = human eIF4H binding inhibitors, primary screen, translation initiation inhibitor project, biochemical, uHTS, fluorescence polarization. Eukaryotic translation initiation factor 4H (Homo sapiens), Q15056. 290,000 tested, 0.94% active. inhibition, % at 35 µM. eIF4H fluorescence polarization binding assay;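 further: calls also rest on retests at 20 µM and on dose response follow-up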
Each line names hits and unclear results; the compound was inactive in the other large screens. Unless noted, how the calls were made is not given here.

CCN(CC)CCN1C(=O)C(=O)/C(=C(/O)c2ccc(S(=O)(=O)N3CCOCC3)cc2)C1c1ccccc1 (centres undefined)	none
COc1ccc(Cl)cc1C(=O)NC(=S)Nc1cc(-c2nc3ccccc3[nH]2)ccc1C	core dimer inh 47.3
COc1ccc(S(=O)(=O)N(C(=O)C(C)C)c2ccc3oc(=O)sc3c2)cc1	MLLE-PAM2 inh 38
N#Cc1c(NCCN)nc(NCc2ccccc2)c2c1CCN(Cc1ccccc1)C2	PABP polyA inh 72, eIF4H FP inh 62 (no result: core dimer inh)
CCc1nc2ccc(C(=O)NCCCN3CCCC3=O)cn2c1N(C)Cc1ccc(OC)cc1	none (no result: core dimer inh, FID counter, NS3 helicase inh, PABP polyA inh, eIF4H FP inh)
O=C(NC(=S)Nc1ccc2c(c1)OCCO2)c1ccccc1	MLLE-PAM2 inh 38
CC1CCN(C(=O)CSc2nnc(-c3ccc(S(=O)(=O)N4CCOCC4)cc3)n2C)CC1	PABP polyA inh 40, eIF4H FP inh 53
O=C(Nc1cc2cc([N+](=O)[O-])ccc2oc1=O)c1cccs1	PABP polyA inh 56 (no result: MLLE-PAM2 inh)
Cc1ccc(C)c(N2CCN(CCCNC(=O)Cn3cccc3C(=O)c3ccccc3C)CC2)c1	FID counter 38
COC(=O)C1=C(O)/C(=C\c2cc(C)n(-c3ccc(F)cc3)c2C)N=C1C	PABP polyA inh active
COc1ccc2ccc3ccc(OC)c(OC(C)=O)c3c2c1	none (no result: core dimer inh, FID counter, NS3 helicase inh, PABP polyA inh, eIF4H FP inh)
Cc1cccc2c(N=Nc3ccc(S(=O)(=O)Nc4ccc(Cl)cc4)cc3[N+](=O)[O-])c(O)[nH]c12	core dimer inh 49.1
O=C(CN(Cc1ccco1)C(=O)c1ccc(F)cc1)Nc1ccccc1Br	none (no result: core dimer inh, FID counter, NS3 helicase inh, PABP polyA inh, eIF4H FP inh)
Cc1ccccc1NC(=O)CN1C(=O)S/C(=C\c2ccc(-c3cccc(C(=O)O)c3C)o2)C1=O	none
CCc1ccc(CN(C)C(=O)C2CCC(=O)N(CCc3ccc(OC)cc3)C2)nc1 (centres undefined)	none
Oc1cccc2cnccc12	none
O=c1[nH]nc(CNc2ccc(O)cc2)c2ccccc12	PABP polyA inh 55, eIF4H FP inh 59
O=C(OCc1nnc(-c2ccc([N+](=O)[O-])cc2)o1)c1ccc(F)c(S(=O)(=O)N2CCOCC2)c1	none (no result: core dimer inh, FID counter, NS3 helicase inh, PABP polyA inh, eIF4H FP inh)
CC(=O)Nc1ccc2cc3ccc(NC(C)=O)cc3nc2c1	FID counter 56, PABP polyA inh 70, eIF4H FP inh 77
CCOC(=O)CSc1nc2c(sc(=S)n2-c2ccccc2OC)c(=O)n1Cc1ccco1	MLLE-PAM2 inh 38.2
CC(CC(=O)NC1CCCC1)c1ccccc1 (centres undefined)	PABP polyA inh 50
N#Cc1ccc(Cl)cc1NC(=O)CN1C(=O)C(=O)N(CCC2=CCCCC2)C1=O	none (no result: core dimer inh, FID counter, NS3 helicase inh, PABP polyA inh, eIF4H FP inh)
O=C(Nc1cc2nn(-c3ccccc3)nc2cc1Cl)c1ccco1	PABP polyA inh 58, eIF4H FP inh 28
C/C(=N\NC(=O)c1cc(O)cc(O)c1)c1ccc(NC(=O)Cc2ccccc2)cc1	PABP polyA inh 94.0, eIF4H FP inh 100.6
Cc1ccc(-c2cc(-c3ccc(F)cc3)nc(N)c2C#N)o1	none
CCOc1ccc(N2C(=O)C3ON(c4ccccc4)C(c4ccco4)C3C2=O)cc1 (centres undefined)	none
O=c1cc(CN2CCN(c3ccccn3)CC2)nc2sccn12	none
N#Cc1sc2nc(-c3ccccc3)cc(-c3ccco3)c2c1N	core dimer inh 49.5
Cc1cccc(N(CC(N)=O)C2SC(=O)N(c3ccccc3)C2=O)c1 (centres undefined)	MLLE-PAM2 inh 41
Clc1cccc(-c2nc3c4ccccc4ccn3c2Cc2ccsc2)c1	none (no result: core dimer inh, FID counter, NS3 helicase inh, PABP polyA inh, eIF4H FP inh)
COc1ccc(/C(N)=N/OC(=O)/C=C/c2ccccc2)cc1	none
O=C(Nc1nnc(C2CC2)s1)C1Cc2ccccc2CN1S(=O)(=O)c1cccs1 (centres undefined)	core dimer inh 66.8
Cn1nc(C(C)(C)C)cc1C(=O)N1CCCCC1c1cc(C(=O)Nc2ccccc2Cl)no1 (centres undefined)	none (no result: core dimer inh, FID counter, NS3 helicase inh, PABP polyA inh, eIF4H FP inh)
CC(=O)c1c2c3c(c(Br)ccc3n(C)c1=O)C(=O)c1ccccc1-2	MLLE-PAM2 inh 59.1 (no result: PABP polyA inh, eIF4H FP inh)
CNC[C@@H](Cc1ccccc1)NC[C@@H](CC1CCCCC1)NCCCc1ccccc1	FID counter 38
Cn1c(=O)n(C)c2cc([N+](=O)[O-])c(N3CCN(C(=O)c4cccc(Cl)c4)CC3)cc21	PABP polyA inh 50.3, eIF4H FP inh active
CC(C)C(=O)Nc1ccc(NC(=S)NC(=O)c2ccc([N+](=O)[O-])cc2)cc1	MLLE-PAM2 inh 41.8
N#C/C(=C\c1c(N2CCN(Cc3ccccc3)CC2)nc2ccccn2c1=O)S(=O)(=O)c1ccccc1	PABP polyA inh 23, eIF4H FP inh inconclusive
Cc1ccc(C(=O)NC(=S)NNC(=O)c2ccc([N+](=O)[O-])cc2)cc1	none
O=C(Nc1ccc(C(=O)N2CCCC2)cc1)C1CCC1	none (no result: core dimer inh, FID counter, NS3 helicase inh, PABP polyA inh, eIF4H FP inh)
CN1C(=O)CCC(CCC(=O)O)(c2ccccc2O)C1=O (centres undefined)	none
COc1ccc(N2CCN(c3oc(-c4ccco4)nc3C#N)CC2)cc1	eIF4H FP inh 100.5
Cc1cccc(OCC(O)Cn2c(=N)n(CCN3CCCCC3)c3ccccc32)c1 (centres undefined)	FID counter 39
O=C(Nc1nnc(S(=O)(=O)N2CCCCC2)s1)c1cccc(Br)c1	none
CCN(CC)S(=O)(=O)c1cccc(-c2nnc(SCCOc3ccccc3)o2)c1	none
COc1ccc(CCN2C(=O)/C(=C\c3ccco3)SC2=S)cc1OC	PABP polyA inh active, eIF4H FP inh 63 (no result: core dimer inh)
CC(=O)N1CCC2(CC1)C/C(=N\NC(=S)Nc1ccccc1C)c1cc(O)ccc1O2	eIF4H FP inh 8.5
CC(C)S(=O)(=O)C1=NSC2=NC(=O)/C(=C\c3ccc(-c4cccc(C(=O)O)c4)o3)C(=N)N21	PABP polyA inh active (no result: core dimer inh)
CCOC(=O)CSc1n[nH]c(-c2ccco2)n1	none
O=C(NCCN1CCCC(O)C1)c1cc(COc2cccc(C(F)(F)F)c2)on1 (centres undefined)	none (no result: core dimer inh, FID counter, NS3 helicase inh, PABP polyA inh, eIF4H FP inh)
CC1(C(=O)NS(=O)(=O)c2cccc(C#N)c2)CCN1C(=O)c1ccco1 (centres undefined)	none (no result: core dimer inh, FID counter, NS3 helicase inh, PABP polyA inh, eIF4H FP inh)
COc1cc(C(=O)N2CCCC(c3cc(C(=O)NCc4ccc(F)cc4)no3)C2)cc(OC)c1C (centres undefined)	none (no result: core dimer inh, FID counter, NS3 helicase inh, PABP polyA inh, eIF4H FP inh)
CCCS(=O)(=O)NC(=O)C1(C)CCN(C(=O)c2cccnc2Oc2ccccc2)C1 (centres undefined)	none (no result: core dimer inh, FID counter, NS3 helicase inh, PABP polyA inh, eIF4H FP inh)
COc1cc(C2CC(=O)Nc3ccccc3S2)cc(OC)c1OC (centres undefined)	FID counter 89
O=C(NC(=S)Nc1cccc2cccnc12)c1ccccc1	MLLE-PAM2 inh 39
COc1ccc(OCc2nnc(SCC(=O)Nc3ccccc3F)o2)cc1	none
Cc1csc(NC(=O)CS(=O)(=O)c2ccccc2)n1	PABP polyA inh 64, eIF4H FP inh 83
Oc1ccc(CN2CCCc3ccccc32)c2cccnc12	MLLE-PAM2 inh 42

Source: PubChem (several laboratories)
